Consider seven compounds from ChEMBL document CHEMBL3352173, “Optimization of pyrrolamide topoisomerase II inhibitors toward identification of an antibacterial clinical candidate (AZD5099)” (J Med Chem, 2014).

Converted amounts (≈) assume the structure as drawn.

In one series the test system is Haemophilus influenzae. As to the kind of experiment: Antimicrobial activity against Haemophilus influenzae by broth microdilution/CLSI method. The class given is functional. The conditions noted are these: Haemophilus influenzae; read-out: MIC.
In another series the target is DNA gyrase subunit B (Staphylococcus aureus, UniProt P0A0K8). The series can be described thus: Inhibition of ATPase activity of Staphylococcus aureus GyrB. The essentials: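 IC50 was determined against S. aureus GyrB in the routine screening assay. The enzyme concentration limits resolution below 10 nM.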
Chain of DNA gyrase subunit B (P0A0K8 whole entry): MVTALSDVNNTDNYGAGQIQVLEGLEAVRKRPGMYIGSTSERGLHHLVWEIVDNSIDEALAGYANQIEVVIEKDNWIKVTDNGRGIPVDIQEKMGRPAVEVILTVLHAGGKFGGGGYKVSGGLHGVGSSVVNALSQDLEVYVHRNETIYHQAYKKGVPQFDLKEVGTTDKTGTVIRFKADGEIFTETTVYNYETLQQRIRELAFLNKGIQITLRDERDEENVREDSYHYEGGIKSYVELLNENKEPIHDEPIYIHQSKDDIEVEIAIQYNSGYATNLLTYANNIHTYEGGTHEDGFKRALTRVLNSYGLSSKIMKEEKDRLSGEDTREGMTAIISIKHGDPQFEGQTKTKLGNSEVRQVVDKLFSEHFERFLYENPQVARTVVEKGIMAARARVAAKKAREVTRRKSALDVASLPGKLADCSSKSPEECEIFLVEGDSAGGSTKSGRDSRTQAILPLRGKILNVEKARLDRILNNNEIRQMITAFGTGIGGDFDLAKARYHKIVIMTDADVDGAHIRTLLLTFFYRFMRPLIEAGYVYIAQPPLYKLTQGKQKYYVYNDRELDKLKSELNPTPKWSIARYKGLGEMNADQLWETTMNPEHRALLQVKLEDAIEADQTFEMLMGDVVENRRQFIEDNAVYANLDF
A further series has as its system Streptococcus pneumoniae. As to the kind of experiment: Antibacterial activity against Streptococcus pneumoniae by broth microdilution/CLSI method. Type of series: functional. The conditions noted are these: Streptococcus pneumoniae; read-out: MIC. (In general: Dilution methods test growth across graded concentrations, often in twofold steps.)
The subject of a further series is Streptococcus pyogenes. The series can be described thus: Antimicrobial activity against Streptococcus pyogenes by broth microdilution/CLSI method. The class given is functional.
For series [1], the system named is Staphylococcus aureus. As to the kind of experiment: Antimicrobial activity against methicillin-sensitive Staphylococcus aureus by broth microdilution/CLSI method. Type of series: functional. The conditions noted are these: Staphylococcus aureus; read-out: MIC.
The test system of series [2] is Staphylococcus aureus. The series can be described thus: Antimicrobial activity against methicillin, quinolone-resistant Staphylococcus aureus by broth microdilution/CLSI method. Particulars: Staphylococcus aureus; read-out: MIC. Type of series: functional.
The test system of a further series is Moraxella catarrhalis. As to the kind of experiment: Antimicrobial activity against Moraxella catarrhalis by broth microdilution/CLSI method. Type of series: functional. Particulars: Moraxella catarrhalis; read-out: MIC.
Series [3] concerns Escherichia coli. The series can be described thus: Antimicrobial activity against wild-type Escherichia coli Eco523 by broth microdilution/CLSI method. The conditions noted are these: Escherichia coli, Eco523; read-out: MIC. Type of series: functional.
Series [4] relates to Escherichia coli. As to the kind of experiment: Antimicrobial activity against Escherichia coli tolC- by broth microdilution/CLSI method. Type of series: functional. The conditions noted are these: Escherichia coli; read-out: MIC.
A short description of series [5]: Octanol-phosphate buffer distribution coefficient, log D of the compound at pH 7.4 by shake flask method. The class given is physicochemical.
Series [6] is described as follows: Percentage unbound in human plasma. Type of series: ADME, cell-free.
Series [7] in a line: Solubility of the compound. The class given is physicochemical.
A short description of series [8]: Ratio of MIC for methicillin, quinolone-resistant Staphylococcus aureus to fraction unbound in human plasma. Type of series: ADME.
The nature of series [9]: Clearance in rat at 10 mg/kg, iv. Type of series: ADME, organism-based. Further details: dose 10 mg/kg, route intravenous. Particulars: in vivo.

A word on the IC50: it is the midpoint of a concentration-inhibition curve. High values mean weaker potency in that assay, low ones greater potency in that assay. The term logD denotes lipophilicity at a set pH, counting ionised and neutral species. Read a high logD as higher lipophilicity. As a reminder, the fraction unbound is free concentration divided by total concentration. A high value points to weak binding. As usually defined, the solubility is the concentration that dissolves in the medium under given conditions. As usually defined, the clearance is a measure of how efficiently the substance is removed, as volume per time. Read a low clearance as a low capacity for elimination. On to `CO[C@H]1CN(c2nc(C(=O)O)cs2)CC[C@H]1NC(=O)c1[nH]c(C)c(Cl)c1Cl`, for which the MIC in the series on Haemophilus influenzae is 0.1 µg/mL (≈ 0.231 µM); in the series on Streptococcus pneumoniae it was 0.2 µg/mL (≈ 0.462 µM); against Streptococcus pyogenes, 0.035 µg/mL (≈ 0.0808 µM); with Staphylococcus aureus [1], 0.2 µg/mL (≈ 0.462 µM); in the series with Staphylococcus aureus [2], 0.32 µg/mL (≈ 0.738 µM); with Moraxella catarrhalis, 0.05 µg/mL (≈ 0.115 µM). Moreover, the MIC with Escherichia coli [3] is more than 8 µg/mL; with Escherichia coli [4], 0.1 µg/mL (≈ 0.231 µM). The compound further gave an IC50 at DNA gyrase subunit B of less than 10 nM. In [5], this compound yielded a logD of 0.25. Moreover, in [6], the fraction unbound was determined as 0.022. In addition, in [7], the concentration in solution (solubility) came to 930 µM (≈ 403 µg/mL). The Ratio in series [8] turned out to be 15. Moreover, the clearance in series [9] was found to be 49 mL/min/kg.

Take `CO[C@H]1CN(c2nc(CN3CCOCC3)c(C(=O)O)s2)CC[C@H]1NC(=O)c1[nH]c(C)c(Cl)c1Cl` (racemic): the MIC in the series on Haemophilus influenzae stood at 4 µg/mL (≈ 7.51 µM); in the series on Streptococcus pneumoniae, 0.25 µg/mL (≈ 0.47 µM); against Streptococcus pyogenes, 0.25 µg/mL (≈ 0.47 µM); in the series with Staphylococcus aureus [1], 2 µg/mL (≈ 3.76 µM); with Staphylococcus aureus [2], 2 µg/mL (≈ 3.76 µM); with Moraxella catarrhalis, 1 µg/mL (≈ 1.88 µM). Besides, the MIC in the series on Escherichia coli [3] was 0.13 µg/mL (≈ 0.244 µM); in the series on Escherichia coli [4], more than 8 µg/mL. The same compound had an IC50 on DNA gyrase subunit B of less than 10 nM. In [5], this compound came in with a logD of 1.4. In series [6], this compound had a fraction unbound of 0.057. This compound also gave a solubility in series [7] of more than 1000 µM. Moreover, in [8], the Ratio is recorded as 35. In addition, the clearance in series [9] came to 0.25 mL/min/kg.

With `CO[C@H]1CN(c2nc(-c3cncc(OCCN(C)C)n3)c(C(=O)O)s2)CC[C@H]1NC(=O)c1[nH]c(C)c(Cl)c1Cl`, the MIC was 0.23 µg/mL (≈ 0.384 µM) with Haemophilus influenzae; 0.011 µg/mL (≈ 0.0184 µM) in the series with Streptococcus pneumoniae; 0.031 µg/mL (≈ 0.0518 µM) in the series on Streptococcus pyogenes; 0.13 µg/mL (≈ 0.217 µM) in the series on Staphylococcus aureus [1]; 0.19 µg/mL (≈ 0.317 µM) in the series on Staphylococcus aureus [2]; 60 µg/mL (≈ 100 µM) in the series on Escherichia coli [3]. Besides, the MIC in the series with Escherichia coli [4] came to 0.23 µg/mL (≈ 0.384 µM). This compound had an IC50 at DNA gyrase subunit B of less than 10 nM. In addition, in series [5], the logD is 0.8. In addition, the fraction unbound in [6] is 0.037. The same compound had a solubility in series [7] of 770 µM (≈ 461 µg/mL). The Ratio in [8] stood at 5.1. The clearance in series [9] was determined as 9.6 mL/min/kg.

For `CO[C@H]1CN(c2nc(C(C)=O)c(C(=O)O)s2)CC[C@H]1NC(=O)c1[nH]c(C)c(Cl)c1Cl`, the MIC in the series with Haemophilus influenzae amounted to 0.15 µg/mL (≈ 0.316 µM); in the series with Streptococcus pneumoniae, 0.02 µg/mL (≈ 0.0421 µM); in the series with Streptococcus pyogenes it was 0.02 µg/mL (≈ 0.0421 µM); in the series with Staphylococcus aureus [1] it was 0.063 µg/mL (≈ 0.133 µM); in the series with Staphylococcus aureus [2] it was 0.063 µg/mL (≈ 0.133 µM); in the series with Moraxella catarrhalis, 0.02 µg/mL (≈ 0.0421 µM). Also, the MIC with Escherichia coli [3] is 30 µg/mL (≈ 63.1 µM); in the series on Escherichia coli [4], 0.26 µg/mL (≈ 0.547 µM). The compound further registered an IC50 at DNA gyrase subunit B of less than 10 nM. Besides, the logD in series [5] turned out to be 0.36. Besides, the fraction unbound in series [6] amounted to 0.019. Further, in series [7], the concentration in solution (solubility) came to 890 µM (≈ 423 µg/mL). In addition, the Ratio in series [8] stood at 3.7. This compound gave a clearance in series [9] of 9.3 mL/min/kg.

In the case of `COCC(COC)(COC)NC(=O)c1nc(N2CC[C@@H](NC(=O)c3[nH]c(C)c(Cl)c3Cl)[C@@H](OC)C2)sc1C(=O)O`, the MIC is 0.15 µg/mL (≈ 0.241 µM) with Haemophilus influenzae; 0.016 µg/mL (≈ 0.0257 µM) in the series with Streptococcus pneumoniae; 0.016 µg/mL (≈ 0.0257 µM) with Streptococcus pyogenes; 0.031 µg/mL (≈ 0.0498 µM) in the series with Staphylococcus aureus [1]; 0.031 µg/mL (≈ 0.0498 µM) in the series with Staphylococcus aureus [2]; 0.008 µg/mL (≈ 0.0129 µM) in the series with Moraxella catarrhalis. Besides, the MIC in the series on Escherichia coli [3] was 29 µg/mL (≈ 46.6 µM); in the series with Escherichia coli [4] it was 1.3 µg/mL (≈ 2.09 µM). At DNA gyrase subunit B, this compound returned an IC50 of less than 10 nM. The same compound returned a logD in [5] of 1.9. Moreover, the fraction unbound in series [6] was 0.047. The solubility in [7] is 720 µM (≈ 448 µg/mL). The Ratio in series [8] is on record as 0.66. Besides, the clearance in series [9] is 18 mL/min/kg.

In the case of `CO[C@H]1CN(c2nc3cccc(C(=O)O)c3s2)CC[C@H]1NC(=O)c1[nH]c(C)c(Cl)c1Cl`, the MIC was 0.031 µg/mL (≈ 0.0641 µM) in the series on Haemophilus influenzae; 0.032 µg/mL (≈ 0.0662 µM) in the series with Streptococcus pneumoniae; 0.031 µg/mL (≈ 0.0641 µM) in the series with Staphylococcus aureus [1]; 0.031 µg/mL (≈ 0.0641 µM) in the series with Staphylococcus aureus [2]; less than 0.001 µg/mL in the series with Moraxella catarrhalis; 8 µg/mL (≈ 16.6 µM) with Escherichia coli [3]. Further, the MIC with Escherichia coli [4] turned out to be 0.25 µg/mL (≈ 0.517 µM). Besides, the IC50 against DNA gyrase subunit B was less than 10 nM. The same compound came in with a logD in series [5] of 1.7. Also, in series [6], the fraction unbound is less than 0.01. In addition, the solubility in [7] is less than 1 µM. Also, the Ratio in series [8] is more than 31. Also, the clearance in series [9] worked out at 60 mL/min/kg.

With `CO[C@H]1CN(c2nc(C)c(C(=O)O)s2)CC[C@H]1NC(=O)c1[nH]c(C)c(Cl)c1Cl`, the MIC was 0.072 µg/mL (≈ 0.161 µM) with Haemophilus influenzae; 0.013 µg/mL (≈ 0.0291 µM) in the series with Streptococcus pneumoniae; less than 0.008 µg/mL against Streptococcus pyogenes; 0.031 µg/mL (≈ 0.0693 µM) in the series on Staphylococcus aureus [1]; 0.053 µg/mL (≈ 0.118 µM) in the series with Staphylococcus aureus [2]; 0.008 µg/mL (≈ 0.0179 µM) in the series with Moraxella catarrhalis. Moreover, the MIC in the series on Escherichia coli [3] is more than 8 µg/mL; in the series on Escherichia coli [4], 0.25 µg/mL (≈ 0.559 µM). On DNA gyrase subunit B, the IC50 is less than 10 nM. For the same compound, the logD in [5] was determined as 1.2. The compound also gave a fraction unbound in [6] of 0.018. In series [7], this compound came in with a solubility of 450 µM (≈ 201 µg/mL). For the same compound, in series [8], the Ratio was 2.9. The compound also showed a clearance in series [9] of 26 mL/min/kg.
